Data as given in ChEMBL document CHEMBL3414548, “Luotonin-A based quinazolinones cause apoptosis and senescence via HDAC inhibition and activation of tumor suppressor proteins in HeLa cells” (Eur J Med Chem, 2015).
Blank lines part the entries; values can stand above or below the molecule they belong to. Calls of active or inactive are those of the source. The calls are words filed in the database; no cut-off is given here.

What was measured:
HEK293 [1] = experiment: Selectivity index, ratio of IC50 for HEK cells to IC50 for human MCF7 cells; assay type: functional
Outline: (§1)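 Selectivity index is IC50 in normal HEK cells divided by IC50 in the cancer cell line.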

HeLa [2] = experiment: Cell cycle arrest in human HeLa cells assessed as accumulation at G0 phase at 8 uM after 48 hrs by propidium iodide staining-based flow cytometric analysis (reference value: 3%); assay type: functional
HeLa [3] = experiment: Upregulation of p53 mRNA expression in human HeLa cells at 4 uM after 48 hrs by RT-PCR analysis; assay type: functional, cell-based
Outline: (§2)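 HeLa cells were treated at 4 μM for 48 h before RNA isolation. cDNA was amplified by RT-PCR with gene-specific primers, using GAPDH as loading control. Products were run on 1% agarose gel with ethidium bromide, and band intensity was quantified by densitometry.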

HEK293 [4] = experiment: Selectivity index, ratio of IC50 for HEK cells to IC50 for human K562 cells; assay type: functional; outline: as §1
HeLa [5] = experiment: Upregulation of p21 mRNA expression in human HeLa cells at 4 uM after 48 hrs by RT-PCR analysis; assay type: functional, cell-based; outline: as §2
HeLa [6] = experiment: Downregulation of EZH2 mRNA expression in human HeLa cells at 4 uM after 48 hrs by RT-PCR analysis; assay type: functional, cell-based; outline: as §2
K562 = experiment: Cytotoxicity against human K562 cells after 72 hrs by MTT assay; assay type: functional, cell-based; details: K562, 72 h
Outline: (§3)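 Cells were seeded at 1×10⁴ per well and preincubated 18 h at 37 °C, 5% CO₂. They were then exposed to 1–256 μM for 72 h with DMSO ≤0.25%. MTT was added for 2 h and formazan was solubilized in extraction buffer before reading OD at 570 nm. IC50 is mean ± SD of three independent experiments. HEK is the normal-cell line; cancer lines were grown in DMEM with 10% serum.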

HeLa [7] = experiment: Cell cycle arrest in human HeLa cells assessed as accumulation at G0/G1 phase at 4 uM after 48 hrs by propidium iodide staining-based flow cytometric analysis (reference value: 62%); assay type: functional
HeLa [8] = experiment: Downregulation of HDAC-1 mRNA expression in human HeLa cells at 4 uM after 48 hrs by RT-PCR analysis; assay type: functional, cell-based; outline: as §2
HeLa [9] = experiment: Selectivity index, ratio of IC50 for HEK cells to IC50 for human HeLa cells; assay type: functional; outline: as §1
HeLa [10] = experiment: Downregulation of HDAC-2 mRNA expression in human HeLa cells at 4 uM after 48 hrs by RT-PCR analysis; assay type: functional, cell-based; outline: as §2
MCF7 = experiment: Cytotoxicity against human MCF7 cells after 72 hrs by MTT assay; assay type: functional, cell-based; details: MCF7, 72 h; outline: as §3
HeLa [11] = experiment: Cell cycle arrest in human HeLa cells assessed as accumulation at S phase at 4 uM after 48 hrs by propidium iodide staining-based flow cytometric analysis (reference value: 7%); assay type: functional
HeLa [12] = experiment: Cell cycle arrest in human HeLa cells assessed as accumulation at G1 phase at 8 uM after 48 hrs by propidium iodide staining-based flow cytometric analysis (reference value: 68%); assay type: functional
HeLa [13] = experiment: Downregulation of HDAC-5 mRNA expression in human HeLa cells at 4 uM after 48 hrs by RT-PCR analysis; assay type: functional, cell-based; outline: as §2
HeLa [14] = experiment: Cell cycle arrest in human HeLa cells assessed as accumulation at S phase at 8 uM after 48 hrs by propidium iodide staining-based flow cytometric analysis (reference value: 10%); assay type: functional
HeLa [15] = experiment: Change in HDAC-6 mRNA expression in human HeLa cells at 4 uM after 48 hrs by RT-PCR analysis; assay type: functional, cell-based; outline: as §2
HeLa [16] = experiment: Cell cycle arrest in human HeLa cells assessed as accumulation at G2/M phase at 4 uM after 48 hrs by propidium iodide staining-based flow cytometric analysis (reference value: 31%); assay type: functional
[17] = Cytotoxicity against HEK cells after 72 hrs by MTT assay; assay type: cell-based; details: Homo sapiens, HEK293, 72 h; outline: as §3
HeLa [18] = experiment: Change in HDAC-7 mRNA expression in human HeLa cells at 4 uM after 48 hrs by RT-PCR analysis; assay type: functional, cell-based; outline: as §2
HeLa [19] = experiment: Induction of senescence in human HeLa cells at 4 uM after 72 hrs by X-gal staining-based beta-galactosidase assay; assay type: functional, cell-based
Outline: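 HeLa cells in chamber slides were treated at 4 μM for 72 h. They were fixed in 3% paraformaldehyde and then in methanol at 4 °C. Staining used X-gal in sodium phosphate buffer with ferro/ferricyanide, 1 mM MgCl₂ and citric acid for 24 h. Senescent cells were scored by microscopy as enlarged, flattened and blue.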

HeLa [20] = experiment: Induction of human p16 promoter activity transfected in human HeLa cells at 4 uM after 48 hrs by luciferase-based luminescence assay; assay type: cell-based
Outline: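 A 1.4 kb human p16 promoter in pGL3-basic luciferase vector was co-transfected into HeLa with a β-gal plasmid. Cells were then treated at 4 μM for 48 h. Lysate luciferase luminescence was normalized to β-galactosidase as internal control.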

[21] = molecular target: Histone deacetylase (HDAC1 and HDAC2) (Homo sapiens, UniProt Q13547+Q92769); experiment: Inhibition of HDAC1/2 in human HeLa cells using color de lys as substrate after 30 mins by colorimetric analysis; assay type: cell-based
Outline: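 HeLa cells were treated at 4 μM, with TSA as reference. Samples were then incubated 30 min with Color de Lys substrate and HDAC-1/2. Developer yields a yellow product, and absorbance was read at 405 nm.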

HeLa [22] = experiment: Cytotoxicity against human HeLa cells after 72 hrs by MTT assay; assay type: functional, cell-based; outline: as §3
HeLa [23] = experiment: Cell cycle arrest in human HeLa cells assessed as accumulation at G2/M phase at 4 uM after 48 hrs by propidium iodide staining-based flow cytometric analysis (reference value: 19%)

IC50 [21]: 2.96 µM
Structure (SMILES): Cc1nc2ccccc2c(=O)n1-c1ccccc1Cn1cc(-c2ccccc2)nn1
Ratio IC50 (HEK293 [1]): 32 | Activity (HeLa [2]): 7% | Activity (HeLa [3]): Active | Ratio IC50 (HEK293 [4]): 12.69 | Activity (HeLa [5]): Active | Activity (HeLa [6]): Active | IC50 (K562): 20.2 µM | Activity (HeLa [7]): 76% | Activity (HeLa [8]): Active | Ratio IC50 (HeLa [9]): 43.09 | Activity (HeLa [10]): Active | IC50 (MCF7): 8 µM | Activity (HeLa [11]): 6% | Activity (HeLa [12]): 72% | Activity (HeLa [13]): Active | Activity (HeLa [14]): 6% | Activity (HeLa [15]): inactive | Activity (HeLa [16]): 18% | IC50 [17]: 256 µM | Activity (HeLa [18]): inactive | Activity (HeLa [19]): Active | Activity (HeLa [20]): Active | IC50 (HeLa [22]): 5.94 µM | Activity (HeLa [23]): 15%

IC50 [21]: 6.4 µM
Structure (SMILES): O=c1c2ccccc2nc2n1Cc1cc3ccccc3nc1-2 [LUOTONIN A]
Ratio IC50 (HEK293 [1]): 6.25 | Activity (HeLa [2]): 5% | Activity (HeLa [3]): Active | Ratio IC50 (HEK293 [4]): 2.01 | Activity (HeLa [5]): Active | Activity (HeLa [6]): Active | IC50 (K562): 28.8 µM | Activity (HeLa [7]): 75% | Activity (HeLa [8]): Active | Ratio IC50 (HeLa [9]): 9.76 | Activity (HeLa [10]): Active | IC50 (MCF7): 9.28 µM | Activity (HeLa [11]): 5% | Activity (HeLa [12]): 72% | Activity (HeLa [13]): Active | Activity (HeLa [14]): 5% | Activity (HeLa [15]): inactive | Activity (HeLa [16]): 20% | IC50 [17]: 58 µM | Activity (HeLa [18]): inactive | Activity (HeLa [19]): Active | Activity (HeLa [20]): Active | IC50 (HeLa [22]): 5.94 µM | Activity (HeLa [23]): 17%
